Publication PMC10876062 (Science (New York, N.Y.), 2023)

Legend:
[1] = test system: C. albicans hyphae; assay: C. albicans hyphal growth; assay type: cell-based, Candida albicans
In short: (§1)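 C. albicans hyphae were grown in RPMI. They were exposed to the test peptide with or without 2.5% w/v porcine […], alongside scrambled-peptide and magainin-2 controls. Read-outs were respiration by XTT tetrazolium assay, dry weight, biofilm adherence and CFUs. Each assay was run in duplicate, three times.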

[2] = test system: C. albicans hyphae on Caco-2 cells; assay: C. albicans hyphae-GFP attachment to Caco-2 cells; assay type: cell-based, Candida albicans; conditions: 20 μM peptide, 6 hours, confluent Caco-2, vs vehicle
[3] = test system: representative Gram-positive and -negative bacteria; assay: Antimicrobial activity against bacteria; assay type: cell-based; conditions: CFUs and O.D. normalized to 0 μM PYY
In short: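 Gram-positive and Gram-negative bacteria were exposed to a range of test peptide concentrations, with or without mucus, and compared with a magainin-2 reference peptide. Surviving CFUs were normalised to 0 μM peptide, and O.D. growth to wells with 0 μM peptide. Each assay was run in duplicate, three times, and analysed by ANOVA.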

[4] = test system: C. albicans hyphae; assay: C. albicans hyphal respiration; assay type: cell-based, Candida albicans; conditions: XTT assay; increasing concentrations, with or without 2.5% w/v mucin
In short: as §1

[5] = test system: C. albicans yeast; assay: C. albicans yeast survival; assay type: cell-based, Candida albicans; conditions: increasing concentrations, media with or without 2.5% w/v mucin; CFU and O.D.
In short: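 C. albicans yeast were grown in YPD. They were exposed to the test peptide with or without 2.5% w/v porcine […], alongside scrambled-peptide and magainin-2 controls. Survival was read as CFUs and growth as optical density. Each assay was run in duplicate, three times.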

[6] = test system: C. albicans yeast; assay: Propidium iodide membrane permeabilization of C. albicans yeast; assay type: cell-based, Candida albicans; conditions: 30 μM peptide
In short: (§2)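 C. albicans yeast and hyphae were exposed to FITC-tagged test peptide and stained with propidium iodide to read membrane permeabilization. Exposure was in standard antimicrobial peptide assay buffer, in the preferred growth medium (YPD for yeast, RPMI for hyphae), or in buffer plus 2.5% w/v porcine mucus. For hyphae, the assay was repeated with sodium sulfate added as an anionic charge quencher.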

[7] = Mucus vs. aqueous partitioning in vitro across 10 kDa MWCO filter; assay type: physicochemical; conditions: 10 kDa MWCO filter separating mucus and aqueous wells
In short: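 Test peptide was added to either the mucus well or the aqueous well of a pair separated by a 10 kDa MWCO filter. Experiments were run in triplicate and repeated three times, with a t-test for comparison.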

[8] = test system: C. albicans hyphae; assay: Propidium iodide membrane permeabilization of C. albicans hyphae; assay type: cell-based, Candida albicans
In short: as §2

Substance: PYY1–36: unmodified, full length peptide YY expressed by Paneth cells
- Shape of dose-response in biofilm and colony forming units ([1]; 2.5% w/v mucin present): sigmoidal dose-response curve
- Concentration of peak effect (biphasic dose-response) ([1]; aqueous (RPMI) buffer): ~ 30 μM
- Concentration of loss of activity (biphasic dose-response) ([1]; aqueous (RPMI) buffer, attributed to self-aggregation): 100 µM
- Concentration at which biofilm formation was significantly reduced ([1]; aqueous conditions, biofilm adherence): 20 to 50 µM
- Concentration at which hyphal growth was significantly reduced ([1]; aqueous conditions, dry weight): 20 to 50 µM
- Numbers of hyphae attached to Caco-2 cells [2]: significantly reduced
- Antimicrobial activity against Gram-positive and -negative bacteria [3]: less activity compared with more effective magainin-2
- Effect on hyphal respiration [4]: decrease in hyphal respiration
- Effect on yeast numbers or density [5]: did not affect
- Permeabilization of yeast (PI) [6]: unaffected
- Partitioning between mucus and aqueous compartments [7]: preferentially partitions into mucus
- Concentration at which permeabilization of hyphae was observed (PI) ([8]; hyphae induced in presence of 2.5% w/v porcine mucin, propidium iodide): 30 µM
- Peptide-induced permeability (PI) in presence of sodium sulfate ([8]; sodium sulfate as anionic quencher of cationic charge): reduced

Substance: PYY3–36: circulating endocrine form, formed by removal of two N-terminal amino acids by DPP-IV [reference compound]
- Effect on biofilm ([1]; biofilm adherence): No differences
- Effect on hyphal respiration [4]: less activity
- Permeabilization / disruption of hyphae (PI), in words ([8]; propidium iodide, compared with PYY1–36 (native L-isoform)): Less pronounced permeabilization

Substance: PYY1–36 - fluorescein isothiocyanate (FITC) tagged peptide: FITC tagged PYY1–36
- Co-localization of tagged peptide with PI signal ([8]; FITC-tagged peptide, fluorescence microscopy): co-localized with the PI signal within hyphae

Substance: magainin-2 [reference compound]
- Antimicrobial activity against Gram-positive and -negative bacteria [3]: more effective
